Test results from ChEMBL document CHEMBL4257441, “Protection effect of intracellular melanin from Lachnum YM156 and Haikunshenxi capsule combination on adenine-induced chronic renal failure in mice” (Medchemcomm, 2017).
Activity calls are given as the source filed them. No cut-off for these calls is given here.

What was measured:
Mus musculus [1] = test: Protective effect against adenine-induced chronic renal failure in Kunming mouse assessed as nephridial IL-1beta levels at 100 mg/kg, ig qd administered for 4 successive weeks (reference value: 18.34 +/- 0.25 pg/ml); type: functional
Mus musculus [2] = test: Protective effect against adenine-induced chronic renal failure in Kunming mouse assessed as nephridial GSH levels at 200 mg/kg, ig qd administered for 4 successive weeks by colorimetric method (reference value: 3.05 +/- 0.11 mg/g); type: functional
Mus musculus [3] = test: Protective effect against adenine-induced chronic renal failure in Kunming mouse assessed as nephridial GSH-PX levels at 100 mg/kg, ig qd administered for 4 successive weeks by colorimetric method (reference value: 688.45 +/- 12.67 U/L); type: functional
Mus musculus [4] = test: Protective effect against adenine-induced chronic renal failure in Kunming mouse assessed as reduction in renal tubular atrophy at 200 mg/kg, ig qd administered for 4 successive weeks by haematoxylin and eosin dye-based optical microscopic method; type: functional, organism-based
Outline: (§1)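 Kidneys were taken from male Kunming mice given an adenine diet plus oral melanin (100 or 200 mg kg–1), with or without Haikunshenxi capsule, ten per group. Histological sections were examined at 400× for glomeruli, tubules, adenine crystals, tubular atrophy and interstitial fibrosis.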

Mus musculus [5] = test: Protective effect against adenine-induced chronic renal failure in Kunming mouse assessed as weight growth rate at 100 mg/kg, ig qd administered for 4 successive weeks measured 24 hrs post last dose (reference value: 32.42 +/- 1.43%); type: functional
Outline: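 Male Kunming mice (20 ± 5 g) were housed on a 12 h light/dark cycle at 18–20 °C. Chronic renal failure was induced by long-term dietary adenine. The melanin was given orally at 100 or 200 mg kg–1, alone or with Haikunshenxi capsule as positive drug, with ten mice per group. Weight growth rate (%) and kidney index (mg g–1) were recorded.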

Mus musculus [6] = test: Protective effect against adenine-induced chronic renal failure in ig dosed Kunming mouse assessed as decrease in nephridial IL-6 levels administered as qd for 4 successive weeks with haikunshenxi capsule; type: functional, organism-based
Outline: (§2)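 CRF model made by chronic dietary adenine in male Kunming mice (20 ± 5 g); oral dosing at 100 or 200 mg kg–1, alone or with Haikunshenxi capsule; ten mice per group. Kidney tissue TNF-α, IL-1β and IL-6 measured as pg per mg protein, and iNOS activity as U mg–1 protein.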

Mus musculus [7] = test: Protective effect against adenine-induced chronic renal failure in ig dosed Kunming mouse assessed as decrease in nephridial iNOS levels administered as qd for 4 successive weeks with haikunshenxi capsule; type: functional, organism-based; outline: as §2
Mus musculus [8] = test: Protective effect against adenine-induced chronic renal failure in Kunming mouse assessed as reduction in number of adenine crystals at 200 mg/kg, ig qd administered for 4 successive weeks with haikunshenxi capsule by haematoxylin and eosin dye-based optical microscopic method; type: functional, organism-based; outline: as §1
Mus musculus [9] = test: Protective effect against adenine-induced chronic renal failure in Kunming mouse assessed as reduction in number of adenine crystals in kidney at 200 mg/kg, ig qd administered for 4 successive weeks by haematoxylin and eosin dye-based optical microscopic method; type: functional, organism-based; outline: as §1

`Cc1c(=O)c(=O)c2c3c[nH]c4c(C)c(=O)c(=O)c(c5c[nH]c1c52)c43` was tested, and the Activity (Mus musculus [1]) was 17.66 pg/mL, the Activity (Mus musculus [2]) was 4.84 mg/g and the Activity (Mus musculus [3]) was 743.09 U/L. The Activity (Mus musculus [4]) was “Active”, the Activity (Mus musculus [5]) was 50.12% and the Activity (Mus musculus [6]) was “Dose-dependent effect”. For the same molecule, the Activity (Mus musculus [7]) was “Dose-dependent effect”, the Activity (Mus musculus [8]) was “Active” and the Activity (Mus musculus [9]) was “Active”.
